ChEMBL document CHEMBL1138411, “Design, synthesis, and biological evaluation of 1,3-dioxoisoindoline-5-carboxamide derivatives as T-type calcium channel blockers” (Bioorg Med Chem Lett, 2007)
pIC50: −log10 of the molar value.

Legend:
[1] = biological target: Voltage-dependent T-type calcium channel subunit alpha-1G (Homo sapiens, UniProt O43497); test: Inhibition of T-type calcium channel Cav3.1 expressed in HEK293 cells co-expressing alpha1G subunit and Kir2.1 potassium channel by patch-clamp assay; assay type: cell-based
How it was run: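 Cells were HEK293 stably co-expressing Cav3.1 (α1G) and Kir2.1. Single-cell patch-clamp recording measured % inhibition of Ca2+ current at set compound concentrations, giving IC50 values. This was a secondary screen of compounds selected from a primary FDSS6000 fluorescence high-throughput assay.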

[2] = Inhibition of N-type calcium channel activity; set-up: species or system Homo sapiens
Homo sapiens = species on record: Homo sapiens; test: Selectivity index, ratio of IC50 for N-type calcium channel to IC50 for T-type calcium channel Cav3.1
[3] = Cytotoxicity against HEK293 cells by MTT assay; assay type: cell-based; conditions: human
How it was run: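 MTT viability read-out. Negative control was 0.1% DMSO and positive control was H2O2.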

Sequence of Voltage-dependent T-type calcium channel subunit alpha-1G (O43497 whole entry): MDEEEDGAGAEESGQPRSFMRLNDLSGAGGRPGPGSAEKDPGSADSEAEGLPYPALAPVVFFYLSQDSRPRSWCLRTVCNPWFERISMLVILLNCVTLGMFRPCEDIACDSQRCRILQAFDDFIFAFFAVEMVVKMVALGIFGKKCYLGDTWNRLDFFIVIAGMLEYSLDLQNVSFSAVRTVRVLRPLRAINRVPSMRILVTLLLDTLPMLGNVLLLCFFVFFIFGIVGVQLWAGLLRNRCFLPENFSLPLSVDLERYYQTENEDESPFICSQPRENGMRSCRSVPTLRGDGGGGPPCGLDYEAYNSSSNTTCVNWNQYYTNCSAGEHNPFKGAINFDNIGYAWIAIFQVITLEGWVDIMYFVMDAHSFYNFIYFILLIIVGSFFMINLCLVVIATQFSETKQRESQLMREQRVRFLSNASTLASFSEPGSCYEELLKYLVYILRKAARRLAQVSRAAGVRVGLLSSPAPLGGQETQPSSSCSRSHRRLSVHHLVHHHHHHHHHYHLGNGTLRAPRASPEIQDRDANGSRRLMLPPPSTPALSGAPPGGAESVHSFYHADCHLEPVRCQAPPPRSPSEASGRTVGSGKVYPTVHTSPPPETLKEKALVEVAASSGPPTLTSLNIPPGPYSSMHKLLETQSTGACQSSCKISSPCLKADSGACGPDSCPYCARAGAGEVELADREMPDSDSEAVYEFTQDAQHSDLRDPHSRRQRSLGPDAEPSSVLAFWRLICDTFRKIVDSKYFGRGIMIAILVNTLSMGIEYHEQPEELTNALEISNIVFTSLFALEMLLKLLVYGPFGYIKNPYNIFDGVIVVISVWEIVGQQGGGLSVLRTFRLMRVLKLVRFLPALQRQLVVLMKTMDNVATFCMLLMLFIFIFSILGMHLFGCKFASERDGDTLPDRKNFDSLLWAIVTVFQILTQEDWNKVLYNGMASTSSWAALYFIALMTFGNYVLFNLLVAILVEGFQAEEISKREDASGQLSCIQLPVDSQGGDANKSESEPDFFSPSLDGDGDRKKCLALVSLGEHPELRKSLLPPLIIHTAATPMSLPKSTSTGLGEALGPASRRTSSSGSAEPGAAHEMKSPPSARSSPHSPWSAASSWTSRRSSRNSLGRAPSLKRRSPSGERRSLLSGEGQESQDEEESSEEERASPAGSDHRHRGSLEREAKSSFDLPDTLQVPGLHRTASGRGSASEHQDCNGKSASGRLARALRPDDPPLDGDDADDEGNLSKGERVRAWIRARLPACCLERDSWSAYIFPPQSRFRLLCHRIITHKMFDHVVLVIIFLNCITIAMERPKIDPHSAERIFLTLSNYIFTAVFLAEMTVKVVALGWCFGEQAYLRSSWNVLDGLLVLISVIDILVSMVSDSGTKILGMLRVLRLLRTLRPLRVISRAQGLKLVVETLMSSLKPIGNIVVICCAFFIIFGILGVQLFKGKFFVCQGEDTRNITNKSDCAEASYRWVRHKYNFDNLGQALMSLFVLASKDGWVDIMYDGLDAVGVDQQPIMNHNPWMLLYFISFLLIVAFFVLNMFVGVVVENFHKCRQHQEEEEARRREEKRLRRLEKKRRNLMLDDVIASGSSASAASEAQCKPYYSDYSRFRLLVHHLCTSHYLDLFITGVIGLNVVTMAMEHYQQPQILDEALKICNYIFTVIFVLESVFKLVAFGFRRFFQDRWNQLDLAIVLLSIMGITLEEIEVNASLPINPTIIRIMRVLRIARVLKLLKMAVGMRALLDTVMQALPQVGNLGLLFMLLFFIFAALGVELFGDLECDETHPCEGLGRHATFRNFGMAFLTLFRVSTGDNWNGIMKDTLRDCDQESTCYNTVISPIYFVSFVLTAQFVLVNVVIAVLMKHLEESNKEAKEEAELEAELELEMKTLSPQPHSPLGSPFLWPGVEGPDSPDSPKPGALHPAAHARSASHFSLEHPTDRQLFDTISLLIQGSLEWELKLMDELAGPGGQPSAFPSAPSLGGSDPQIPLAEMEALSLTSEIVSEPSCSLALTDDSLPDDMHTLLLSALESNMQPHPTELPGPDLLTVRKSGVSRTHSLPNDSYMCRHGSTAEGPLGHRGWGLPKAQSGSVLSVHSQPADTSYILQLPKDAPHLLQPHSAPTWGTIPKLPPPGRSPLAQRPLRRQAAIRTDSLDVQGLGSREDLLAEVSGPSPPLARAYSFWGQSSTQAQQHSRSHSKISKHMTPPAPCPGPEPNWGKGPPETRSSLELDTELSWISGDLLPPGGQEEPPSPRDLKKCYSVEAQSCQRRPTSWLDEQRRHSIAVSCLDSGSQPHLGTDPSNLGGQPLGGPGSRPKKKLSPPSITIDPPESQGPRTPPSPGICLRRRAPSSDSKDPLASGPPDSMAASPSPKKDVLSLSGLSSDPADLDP

| SMILES | pIC50 [1] | also measured |
| --- | --- | --- |
| O=C(NCCN1CCCCC1)c1ccc2c(c1)C(=O)N(Cc1ccccc1)C2=O | 4.64 |  |
| COc1ccc(CN2C(=O)c3ccc(C(=O)NCCN4CCCCC4)cc3C2=O)cc1 | 5.28 |  |
| O=C(NCCN1CCCCC1)c1ccc2c(c1)C(=O)N(Cc1ccccc1Cl)C2=O | 5.24 |  |
| O=C(NCCN1CCCCC1)c1ccc2c(c1)C(=O)N(Cc1cccc(Cl)c1)C2=O | 5.39 |  |
| O=C(NCCN1CCCCC1)c1ccc2c(c1)C(=O)N(Cc1ccc(Cl)cc1)C2=O |  | pIC50 [2]: 4.48; Ratio IC50 (Homo sapiens): 35; CC50 [3]: > 100 µM |
| Cc1ccc(CN2C(=O)c3ccc(C(=O)NCCCN4CCCCC4C)cc3C2=O)cc1 (stereo unspecified) | 5.45 |  |
| COc1cccc(CN2C(=O)c3ccc(C(=O)NCCN4CCCCC4)cc3C2=O)c1 | 4.85 |  |
| CC1CCCCN1CCCNC(=O)c1ccc2c(c1)C(=O)N(Cc1ccc(Cl)cc1)C2=O (stereo unspecified) |  | pIC50 [2]: 4.26; Ratio IC50 (Homo sapiens): 59; CC50 [3]: > 100 µM |
| O=C(NCCN1CCCCC1)c1ccc2c(c1)C(=O)N(Cc1ccccc1F)C2=O | 4.83 |  |

Continued, in another order:

| pIC50 [1] | SMILES | also measured |
| --- | --- | --- |
| 5.79 | O=C(NCCCN1CCCC1)c1ccc2c(c1)C(=O)N(Cc1ccc(Cl)cc1)C2=O |  |
| 5.24 | Cc1ccc(CN2C(=O)c3ccc(C(=O)NCCN4CCCCC4)cc3C2=O)cc1 |  |
| 5.05 | O=C(NCCN1CCCCC1)c1ccc2c(c1)C(=O)N(Cc1ccc(F)cc1)C2=O |  |
